Measurements published in ChEMBL document CHEMBL4373680, “Small antibacterial molecules highly active against drug-resistant Staphylococcus aureus” (Medchemcomm, 2019).
The source made the active and inactive calls. The rule behind the calls is not given here.

Columns and labels:
[1] = tested on: Staphylococcus aureus; test: Antibacterial activity against methicillin-resistant Staphylococcus aureus R3545 clinical isolate after 24 hrs by tecan plate reader analysis; assay type: functional; settings: R3545, 24 h
How it was run: (§1)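 Colony grown 24 h on NB agar at 37 °C, then 6 h in nutrient broth to mid-log (10⁸ CFU/mL by drop plating), diluted to 10⁵ CFU/mL in Mueller Hinton broth; added 9:1 to two-fold serial compound dilutions in MHB. Incubated 24 h, 37 °C; OD600 read. Triplicate per concentration, experiment run twice; MIC taken from the range of triplicate OD values.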

[2] = tested on: Staphylococcus aureus; test: Bactericidal activity against metabolically inactive stationary phase of methicillin-resistant Staphylococcus aureus ATCC 33591 assessed as bacterial killing at 32 ug/ml incubated for 6 hrs followed by plating on agar plate for 24 hrs by visual counting analysis relative to control; assay type: functional
[3] = Ratio of EC50 for dog MDCK cells to MIC for vancomycin-resistant Staphylococcus aureus clinical isolate 1; assay type: toxicity
[4] = Ratio of EC50 for human A549 cells to MIC for vancomycin-resistant Staphylococcus aureus clinical isolate 1; assay type: toxicity
[5] = tested on: Escherichia coli; test: Antibacterial activity against Escherichia coli MTCC 443 after 24 hrs by tecan plate reader analysis; assay type: functional; settings: MTCC 443, 24 h
How it was run: (§2)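 Broth microdilution MIC. Glycerol stocks grown on MacConkey agar 24 h at 37 °C, then a single colony in nutrient broth 6 h to mid-log (~10⁸ CFU/mL). Cells diluted to 10⁵ CFU/mL in Mueller Hinton broth and added to two-fold compound dilutions. Incubated 24 h at 37 °C, OD600 read. Triplicate wells, experiment run twice.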

[6] = tested on: Staphylococcus aureus; test: Antibacterial activity against methicillin-resistant Staphylococcus aureus ATCC 33591 after 24 hrs by tecan plate reader analysis; assay type: functional; settings: ATCC 33591, 24 h; how it was run: as §1
[7] = tested on: Staphylococcus aureus; test: Antibacterial activity against Staphylococcus aureus ATCC 33591 assessed as decrease in live cells at 32 ug/ml after 2 hrs by SYTO-9/propidium iodide staining based fluorescence microscopy analysis; assay type: functional, organism-based
How it was run: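 Mid-log cells (~10⁸ CFU/mL) pelleted and resuspended in 0.9% saline. Treated with 32 µg/mL compound for 2 h at 37 °C, pelleted and resuspended in saline. Stained with SYTO9 (3 µM) plus PI (15 µM) for 15 min in the dark, unbound dye removed, then imaged by fluorescence microscopy at 100×.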

[8] = tested on: Pseudomonas aeruginosa; test: Antibacterial activity against Pseudomonas aeruginosa MTCC 424 after 24 hrs by tecan plate reader analysis; assay type: functional; settings: MTCC 424, 24 h; how it was run: as §2
[9] = tested on: A549; test: Cytotoxicity against human A549 cells after 24 hrs by alamar blue assay; assay type: cell-based; settings: A549, 24 h
How it was run: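 About 10⁴ cells/well in DMEM with 10% FBS. Medium replaced with two-fold compound dilutions and incubated 24 h at 37 °C, 5% CO₂. Alamar Blue added for a further 4 h, absorbance 570 nm (600 nm reference). Viability normalized to untreated and 0.1% Triton-X wells. Triplicates; sigmoidal fit gives the 50% viability concentration.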

[10] = tested on: Staphylococcus aureus; test: Ratio of MIC for Staphylococcus aureus ATCC 33591 using compound preincubated with mouse 50% liver homogenate for 3 hrs to MIC for Staphylococcus aureus ATCC 33591 using non-treated compound; assay type: functional, organism-based
How it was run: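 Compound mixed 1:1 with human plasma, human serum or mouse liver homogenate (50%) and held 3 h at 37 °C. Saline and PBS incubations served as controls. Mixtures two-fold diluted (saline for plasma/serum, PBS for homogenate), then MRSA ATCC33591 (~10⁵ CFU/mL in MHB) added.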

[11] = tested on: Staphylococcus aureus; test: Antibacterial activity against methicillin-resistant Staphylococcus aureus R3889 clinical isolate after 24 hrs by tecan plate reader analysis; assay type: functional; settings: R3889, 24 h; how it was run: as §1
[12] = tested on: Staphylococcus aureus; test: Bactericidal activity against planktonic phase of methicillin-resistant Staphylococcus aureus R3545 assessed as log reduction in bacterial colony forming units at 32 ug/ml incubated for 12 hrs followed by plating on agar plate for 24 hrs by time-kill kinetic assay; assay type: functional
How it was run: (§3)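 Time-kill: 6 h mid-log culture diluted to 10⁵ CFU/mL in MHB, incubated at 37 °C with compound at […]; 0.9% saline control. Aliquots at 1, 2, 4, 6, 8 and 12 h ten-fold diluted in saline, plated on NB agar 24 h at 37 °C; colonies counted, log scale.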

[13] = tested on: Staphylococcus aureus; test: Induction of membrane depolarization in Staphylococcus aureus ATCC 33591 assessed as increase in fluorescence intensity measured upto 28 mins by DiSC3 staining based fluorescence spectroscopic technique; assay type: functional, organism-based
How it was run: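 Mid-log MRSA washed in 5 mM HEPES pH 7.4 and resuspended in 1:1:1 HEPES (5 mM), glucose (5 mM) and KCl (100 mM). Loaded with DiSC3(5) at 2 µM final, 30 min in the dark. Baseline fluorescence (ex 622/em 670 nm) read 4 min, compound added, monitored to 28 min. Water control; triplicates averaged.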

[14] = tested on: Staphylococcus aureus; test: Bactericidal activity against metabolically inactive stationary phase methicillin-resistant Staphylococcus aureus R3545 assessed as log reduction in bacterial colony forming units at 32 ug/ml incubated for 6 hrs followed by plating on agar plate for 24 hrs by visual counting analysis; assay type: functional
[15] = tested on: Staphylococcus aureus; test: Bactericidal activity against planktonic phase of methicillin-resistant Staphylococcus aureus ATCC 33591 assessed as log reduction in bacterial colony forming units at 16 ug/ml incubated for 6 hrs followed by plating on agar plate for 24 hrs by time-kill kinetic assay; assay type: functional; how it was run: as §3
[16] = tested on: Klebsiella pneumoniae; test: Antibacterial activity against Klebsiella pneumoniae ATCC 700603 after 24 hrs by tecan plate reader analysis; assay type: functional; settings: Klebsiella pneumoniae, 700603, 24 h; how it was run: as §2
[17] = Ratio of EC50 for dog MDCK cells to MIC for vancomycin-resistant Staphylococcus aureus clinical isolate 2; assay type: toxicity
[18] = tested on: Staphylococcus aureus; test: Bactericidal activity against planktonic phase of methicillin-resistant Staphylococcus aureus R3545 assessed as log reduction in bacterial colony forming units at 16 ug/ml incubated for 6 hrs followed by plating on agar plate for 24 hrs by time-kill kinetic assay; assay type: functional; how it was run: as §3
[19] = Selectivity index, ratio of HC50 for human erythrocytes to MIC for methicillin-resistant Staphylococcus aureus ATCC 33591; assay type: toxicity; settings: read-out: Selectivity Index
[20] = tested on: Staphylococcus aureus; test: Antibiofilm activity against Staphylococcus aureus ATCC 33591 assessed as reduction in biofilm biomass at 16 to 64 ug/ml incubated for 24 hrs followed by plating on agar plate for 24 hrs by crystal violet staining assay relative to control; assay type: functional
How it was run: (§4)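 Coverslip biofilms grown 24 h at 37 °C in nutrient broth with 1% glucose and 1% NaCl, then treated with compound for 24 h. PBS-washed and air-dried, stained with 0.1% w/v crystal violet for 5-10 min, washed, stain recovered in 95% ethanol, OD 522 nm read. Two experiments, mean with standard deviation.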

[21] = tested on: Staphylococcus aureus; test: Antibacterial activity against methicillin-resistant Staphylococcus aureus R3890 clinical isolate after 24 hrs by tecan plate reader analysis; assay type: functional; settings: R3890, 24 h; how it was run: as §1
[22] = tested on: Staphylococcus aureus; test: Antibacterial activity against vancomycin-resistant Staphylococcus aureus clinical isolate 1 after 24 hrs by tecan plate reader analysis; assay type: functional; settings: clinical isolate 1, 24 h; how it was run: as §1
[23] = tested on: Staphylococcus aureus; test: Antibiofilm activity against Staphylococcus aureus R3545 assessed as reduction in biofilm biomass at 16 to 64 ug/ml incubated for 24 hrs followed by plating on agar plate for 24 hrs by crystal violet staining assay relative to control; assay type: functional; how it was run: as §4

SMILES: CCCCCCNC(=O)C[N+](C)(CCO)CCCCCCCCCCCC[N+](C)(CCO)CC(=O)NCCCCCC.O=C([O-])C(F)(F)F.O=C([O-])C(F)(F)F (stereo not drawn)
- MIC [1]: 1 to 2 µg/mL
- Activity [2]: >99%
- selectivity ratio [3]: 94 to 97
- selectivity ratio [4]: 94 to 97
- MIC [5]: 2 µg/mL
- MIC [6]: 1 to 2 µg/mL
- inhibition [7]: Active
- MIC [8]: 128 µg/mL
- EC50 [9]: 194 µg/mL
- Ratio [10]: 2
- MIC [11]: 1 to 2 µg/mL
- Activity [12]: 6 log10CFU/ml
- Activity [13]: Dose-dependent effect
- Activity [14]: 2.8 log10CFU/ml
- Activity [15]: >2 log10CFU/ml
- MIC [16]: 128 µg/mL
- selectivity ratio [17]: 94 to 97
- Activity [18]: >2 log10CFU/ml
- selectivity ratio [19]: 577
- inhibition (INH) [20]: 60%
- MIC [21]: 2 µg/mL
- MIC [22]: 2 µg/mL
- inhibition (INH) [23]: 80%
